Measurements published in ChEMBL document CHEMBL3414476, “Novel multitarget-directed ligands (MTDLs) with acetylcholinesterase (AChE) inhibitory and serotonergic subtype 4 receptor (5-HT4R) agonist activities as potential agents against Alzheimer's disease: the design of donecopride” (J Med Chem, 2015).
Calls of active or inactive are those of the source. The calls are words filed in the database; no cut-off is given here.

Key:
[1] = target: Cholinesterase (Equus caballus) (UniProt P81908); test: Inhibition of equine serum BuChE at 10 uM pre-incubated for 5 mins before butyrylthiocholine iodide substrate by Ellman' method
Method in brief: (§1)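 Ellman assay in 96-well format: 0.3 mM DTNB in phosphate buffer pH 7.4, compound in DMSO, and enzyme (human erythrocyte AChE or equine serum BuChE, 0.05 U final) preincubated 5 min at 25 °C. Started with 10 mM acetyl- or butyrylthiocholine iodide; A412 followed every minute for 10 min, substrate-free blank.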

Mus musculus [2] = test: Antiamnesic activity in NMRI mouse assessed as reversal of scopolamine-induced spontaneous alteration deficit at 1 mg/kg, ip by Y maze test; format: functional, organism-based; set-up: dose 1 mg/kg
Cholinesterase = Cholinesterase (Equus caballus, UniProt P81908); test: Inhibition of equine serum BuChE pre-incubated for 5 mins before butyrylthiocholine iodide substrate by Ellman' method; method in brief: as §1
Acetylcholinesterase [3] = target: T1, Acetylcholinesterase (Homo sapiens, UniProt P22303); test: Inhibition of human erythrocyte AChE pre-incubated for 5 mins before acetylthiocholine iodide substrate by Ellman' method
[4] = target: 5-hydroxytryptamine receptor 4 (Cavia porcellus, UniProt O70528); test: Displacement of [3H]GR113808 from 5-HT4R in guinea pig brain membranes incubated for 30 mins by radioligand binding assay; format: cell membranes, Membrane
Acetylcholinesterase [5] = target: T1, Acetylcholinesterase; test: Inhibition of human erythrocyte AChE at 10 uM pre-incubated for 5 mins before acetylthiocholine iodide substrate by Ellman' method; method in brief: as §1
Mus musculus [6] = test: Antiamnesic activity in NMRI mouse assessed as reversal of scopolamine-induced spontaneous alteration deficit at 0.1 mg/kg, ip co-administered with 0.3 mg/kg DPZ by Y maze test; format: functional, organism-based
Method in brief: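 Scopolamine 0.5 mg/kg given SC 30 min before the Y-maze test. The reference combination was 0.1 mg/kg IP (30 min before) plus DPZ 0.3 mg/kg SC (20 min before), in 0.9% NaCl vehicle. Percent spontaneous alternation = actual/(total arm entries − 2) × 100. Mean ± SD, n = 10–12, univariate t test versus 50%.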

Mus musculus [7] = test: Toxicity in NMRI mouse assessed as induction of hypoactivity at 10 mg/kg, ip; format: organism-based; set-up: dose 10 mg/kg, route intraperitoneal; conditions: in vivo
Method in brief: (§2)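 Mice in groups of four received graded IP doses of […]. Behavioural and neurological changes (hypo- or hyperactivity, ataxia, tremors, convulsion, etc.) were scored by standardized observation at 30 min, 3 h and 24 h against controls.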

Mus musculus [8] = test: Toxicity in NMRI mouse assessed as induction of ataxia at 10 mg/kg, ip; format: organism-based; set-up: dose 10 mg/kg, route intraperitoneal; conditions: in vivo; method in brief: as §2
Mus musculus [9] = test: Toxicity in NMRI mouse assessed as induction of sleep at 10 mg/kg, ip; format: organism-based; set-up: dose 10 mg/kg, route intraperitoneal; conditions: in vivo; method in brief: as §2
[10] = target: 5-hydroxytryptamine receptor 4 (Homo sapiens) (UniProt Q13639); test: Displacement of [3H]GR113808 from human 5-HT4R at 10 nM by radioligand binding assay
Method in brief: (§3)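 Recombinant human 5-HT4 membranes, 2.5 μg protein, incubated in duplicate with 0.2 nM [3H]GR113808 in 25 mM Tris pH 7.4 for 60 min at 25 °C, with or without drug at 10−6 or 10−8 M. Filtered on PEI-presoaked GF/C filters, washed with ice-cold buffer. Nonspecific binding with 30 μM serotonin. Read-out is % inhibition of binding.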

[11] = target: 5-hydroxytryptamine receptor 4 (Homo sapiens) (UniProt Q13639); test: Displacement of [3H]GR113808 from human 5-HT4R at 1 uM by radioligand binding assay; method in brief: as §3
[12] = target: 5-hydroxytryptamine receptor 4 (Homo sapiens) (UniProt Q13639); test: Agonist activity at HA-tagged 5-HT4R (unknown origin) expressed in COS7 cells assessed as cAMP accumulation by HTRF assay; format: functional, cell-based; set-up: concentration or dose not given beside the values; conditions: COS-7
Mus musculus [13] = test: Toxicity in NMRI mouse assessed as induction of exophtalmy at 2 mg/kg, ip; format: organism-based; set-up: dose 2 mg/kg, route intraperitoneal; conditions: in vivo
Method in brief: (§4)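 Behavioural and neurological changes scored by standardized observation at 30 min, 3 h and 24 h against controls.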

Mus musculus [14] = test: Toxicity in NMRI mouse assessed as induction of hyperactivity at 2 mg/kg, ip; format: organism-based; set-up: dose 2 mg/kg, route intraperitoneal; conditions: in vivo; method in brief: as §4
Mus musculus [15] = test: Toxicity in NMRI mouse assessed as induction of irritability at 2 mg/kg, ip; format: organism-based; set-up: dose 2 mg/kg, route intraperitoneal; conditions: in vivo; method in brief: as §4
[16] = target: 5-hydroxytryptamine receptor 4 (Homo sapiens) (UniProt Q13639); test: Activity at 5-HT4R (unknown origin) expressed in COS7 cells assessed as increase in sAPPalpha release relative to 5-HT; format: cell-based; conditions: COS-7
Mus musculus [17] = test: Increase in sAPPalpha level in C57BL/6 mouse CSF at 1 mg/kg, ip measured after 90 mins by ELISA method; format: functional, organism-based; set-up: dose 1 mg/kg
Method in brief: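 Wild-type C57BL/6 mice, 2 months old, n = 7/group. Single IP injection of vehicle (0.9% NaCl, 0.2% DMSO) or drug. After 90 min, CSF was taken from the cisterna magna under anesthesia, frozen at −80 °C and heated at 60 °C for 5 min. sAPPα measured by mouse/rat ELISA read at 620/450 nm. Unpaired t test.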

Mus musculus [18] = test: Antiamnesic activity in NMRI mouse assessed as reversal of scopolamine-induced spontaneous alteration deficit at 0.3 mg/kg, ip by Y maze test; format: functional, organism-based; set-up: dose 0.3 mg/kg
Method in brief: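 Male NMRI mice, 3 months old, 35−40 g. Scopolamine 0.5 mg/kg SC 30 min before the Y-maze test; test drug in 0.9% NaCl IP 30 min before. Spontaneous alternation = actual/possible alternations (total arm entries minus two) × 100. n = 10−12. Compared with 50% by univariate t test.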

Mus musculus [19] = test: Antidepressant-like activity in NMRI mouse assessed as reduction in immobility time at 0.3 mg/kg, ip administered 30 mins before test; format: functional, organism-based; set-up: dose 0.3 mg/kg
Method in brief: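 Male NMRI mice given drug in 0.9% NaCl IP 30 min before the test, not pretested. Each mouse swam 6 min in a 12 cm diameter cylinder, water 13 cm deep at 23−24 °C. Immobility was scored over the last 4 min. n = 10−12, SNK test versus NaCl.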

Mus musculus [20] = test: Toxicity in NMRI mouse assessed as induction of passivity at 100 mg/kg, ip; format: organism-based; set-up: dose 100 mg/kg, route intraperitoneal; conditions: in vivo; method in brief: as §2
Mus musculus [21] = test: Toxicity in NMRI mouse assessed as effect on spontaneous locomotor activity at 10 mg/kg, ip dosed 30 mins before placing mouse in actimeter; format: organism-based; set-up: dose 10 mg/kg, route intraperitoneal; conditions: in vivo, 0.5 h
Method in brief: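 Adult male NMRI mice were dosed IP 30 min before being placed individually in an infrared actimeter. Beam interruptions were counted over 30 min. Mean ± SD, n = 9–10, SNK test versus NaCl.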

Mus musculus [22] = test: Toxicity in NMRI mouse assessed as induction of hypoactivity at 100 mg/kg, ip; format: organism-based; set-up: dose 100 mg/kg, route intraperitoneal; conditions: in vivo; method in brief: as §2
[23] = Toxicity in ip dosed NMRI mouse; format: organism-based; conditions: in vivo
Mus musculus [24] = test: Toxicity in NMRI mouse assessed as toxic symptoms at 1 to 10 mg/kg, ip; format: organism-based; set-up: dose 1-10 mg/kg, route intraperitoneal; conditions: in vivo; method in brief: as §2

Sequence of Cholinesterase (P81908 whole entry): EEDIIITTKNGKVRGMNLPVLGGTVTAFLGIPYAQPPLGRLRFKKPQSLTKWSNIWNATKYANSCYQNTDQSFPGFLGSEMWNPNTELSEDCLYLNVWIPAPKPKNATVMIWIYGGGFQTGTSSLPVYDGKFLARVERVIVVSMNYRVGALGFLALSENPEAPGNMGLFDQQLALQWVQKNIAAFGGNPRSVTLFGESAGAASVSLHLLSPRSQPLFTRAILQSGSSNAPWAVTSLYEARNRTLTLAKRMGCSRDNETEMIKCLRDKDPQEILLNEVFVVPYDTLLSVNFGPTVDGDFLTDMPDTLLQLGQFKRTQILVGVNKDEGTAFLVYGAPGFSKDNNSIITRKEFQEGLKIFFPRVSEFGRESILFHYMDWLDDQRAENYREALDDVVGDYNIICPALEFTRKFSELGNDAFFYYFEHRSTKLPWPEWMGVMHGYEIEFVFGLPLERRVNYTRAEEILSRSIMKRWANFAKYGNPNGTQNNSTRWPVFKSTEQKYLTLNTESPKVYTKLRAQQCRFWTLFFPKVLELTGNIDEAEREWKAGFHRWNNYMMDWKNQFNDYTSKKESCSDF
Sequence of Cholinesterase (Equus caballus) (P81908 whole entry): as above
Sequence of 5-hydroxytryptamine receptor 4 (Homo sapiens) (Q13639 whole entry): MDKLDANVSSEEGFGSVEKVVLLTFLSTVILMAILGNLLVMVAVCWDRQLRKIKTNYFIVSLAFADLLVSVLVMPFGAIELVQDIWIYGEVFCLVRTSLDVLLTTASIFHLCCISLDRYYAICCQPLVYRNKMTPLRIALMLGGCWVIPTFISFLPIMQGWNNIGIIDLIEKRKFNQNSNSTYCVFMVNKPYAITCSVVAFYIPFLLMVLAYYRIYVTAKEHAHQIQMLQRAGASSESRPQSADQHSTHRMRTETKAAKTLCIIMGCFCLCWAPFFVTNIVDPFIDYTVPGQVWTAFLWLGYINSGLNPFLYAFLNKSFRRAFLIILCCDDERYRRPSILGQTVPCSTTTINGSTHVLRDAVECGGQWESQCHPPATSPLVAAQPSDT
T1 sequence (P22303 whole entry): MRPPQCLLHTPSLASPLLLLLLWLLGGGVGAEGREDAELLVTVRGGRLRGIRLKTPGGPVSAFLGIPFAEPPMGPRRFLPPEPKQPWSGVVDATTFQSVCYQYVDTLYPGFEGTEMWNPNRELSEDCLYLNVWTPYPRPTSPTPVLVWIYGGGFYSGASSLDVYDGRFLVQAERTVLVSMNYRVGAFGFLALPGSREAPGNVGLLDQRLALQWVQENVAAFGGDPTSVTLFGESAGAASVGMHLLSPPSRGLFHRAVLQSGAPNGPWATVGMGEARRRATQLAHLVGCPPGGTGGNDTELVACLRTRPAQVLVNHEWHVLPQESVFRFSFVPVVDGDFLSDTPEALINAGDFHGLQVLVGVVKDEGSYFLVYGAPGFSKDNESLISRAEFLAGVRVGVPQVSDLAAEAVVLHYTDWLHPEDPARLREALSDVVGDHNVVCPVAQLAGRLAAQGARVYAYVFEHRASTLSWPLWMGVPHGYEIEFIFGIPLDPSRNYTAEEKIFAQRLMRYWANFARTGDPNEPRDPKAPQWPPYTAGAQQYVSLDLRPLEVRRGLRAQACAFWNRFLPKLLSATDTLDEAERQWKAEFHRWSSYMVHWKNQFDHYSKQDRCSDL
Sequence of 5-hydroxytryptamine receptor 4 (O70528 whole entry): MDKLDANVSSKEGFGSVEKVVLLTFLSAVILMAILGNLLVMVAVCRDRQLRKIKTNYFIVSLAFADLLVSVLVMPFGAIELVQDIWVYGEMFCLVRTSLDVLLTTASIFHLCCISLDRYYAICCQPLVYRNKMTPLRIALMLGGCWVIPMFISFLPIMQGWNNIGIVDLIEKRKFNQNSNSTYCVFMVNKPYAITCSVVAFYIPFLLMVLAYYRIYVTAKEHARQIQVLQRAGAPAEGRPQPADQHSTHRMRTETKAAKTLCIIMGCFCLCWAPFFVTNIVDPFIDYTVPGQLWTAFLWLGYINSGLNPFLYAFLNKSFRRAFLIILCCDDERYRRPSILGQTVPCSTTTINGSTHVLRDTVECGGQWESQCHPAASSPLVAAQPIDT

COc1cc(N)c(Cl)cc1C(=O)CCC1CCN(CC2CCC2)CC1
inhibition [1]: 47%

COc1cc2c(cc1OC)C(=O)C(CC1CCN(Cc3ccccc3)CC1)C2 (stereo not given)
Activity (Mus musculus [2]): Active

COc1cc(N)c(Cl)cc1C(=O)CCC1CCN(Cc2cccnc2)CC1
IC50 (Cholinesterase): 9160 nM
IC50 (Acetylcholinesterase [3]): 45 nM
Ki [4]: 20.4 nM

COc1cc(N)c(Cl)cc1C(=O)CCC1CCN(CC2CC2)CC1
IC50 (Cholinesterase): 6600 nM

COc1cc(N)c(Cl)cc1C(=O)CCC1CCN(CCC2CCCCC2)CC1
IC50 (Cholinesterase): 6340 nM

CO/N=C(\CCC1CCN(CC2CCCCC2)CC1)c1cc(Cl)c(N)cc1OC
inhibition (Acetylcholinesterase [5]): 33%
IC50 (Cholinesterase): 7420 nM

COc1cc(N)c(Cl)cc1C(=O)OCC1CCN(CC2CCCCC2)CC1
IC50 (Cholinesterase): 4100 nM

CCCCN1CCC(CCC(=O)c2cc(Cl)c(N)cc2OC)CC1
Activity (Mus musculus [6]): Active
IC50 (Acetylcholinesterase [3]): 403 nM
Ki [4]: 9.3 nM

COc1cc(N)c(Cl)cc1/C(CCC1CCN(CC2CCCCC2)CC1)=N/O
Ki [4]: 193 nM

CN(C)CCCN1c2ccccc2Sc2ccc(Cl)cc21 [CHLORPROMAZINE]
Activity (Mus musculus [7]): Toxic
Activity (Mus musculus [8]): Toxic
Activity (Mus musculus [9]): Toxic

COc1cc(N)c(Cl)cc1C(=O)NCC1CCN(CC2CCCCC2)CC1
inhibition (Acetylcholinesterase [5]): 45%
Ki [4]: 2.25 nM

COc1cc(N)c(Cl)cc1C(=O)CCC1CCN(CC2CCNCC2)CC1
inhibition [10]: 69%
inhibition [11]: 100%
Activity [12]: 20%
inhibition [1]: 26%

COc1cc(N)c(Cl)cc1C(=O)CCC1CCN(Cc2ccncc2)CC1
IC50 (Acetylcholinesterase [3]): 121 nM
Ki [4]: 20.6 nM
inhibition [1]: 46%

CC(N)Cc1ccccc1 (stereo not given) [AMPHETAMINE]
Activity (Mus musculus [13]): Toxic
Activity (Mus musculus [14]): Toxic
Activity (Mus musculus [15]): Toxic

COc1cc(N)c(Cl)cc1C(=O)CCC1CCN(CC2CCCCC2C)CC1 (stereo not given)
IC50 (Cholinesterase): 4340 nM

COc1cc(N)c(Cl)cc1C(=O)CCC1CCN(CC2CCCCC2)CC1
inhibition [10]: 73%
Emax [16]: 22.5%
inhibition [11]: 100%
Activity [12]: 48.3%
Activity (Mus musculus [17]): Active
Activity (Mus musculus [18]): Active
Activity (Mus musculus [19]): Active
Activity (Mus musculus [20]): Toxic
Activity (Mus musculus [21]): Non-toxic
IC50 (Cholinesterase): 3530 nM
Activity (Mus musculus [22]): Toxic
LD50 [23]: 75 mg/kg
Activity (Mus musculus [24]): Non-toxic

COc1cc(N)c(Cl)cc1C(=O)CCC1CCN(Cc2ccccc2)CC1
inhibition [10]: 41%
inhibition [11]: 100%
Activity [12]: 65%
IC50 (Cholinesterase): 1830 nM
IC50 (Acetylcholinesterase [3]): 8.5 nM
Ki [4]: 14.3 nM

COc1cc(N)c(Cl)cc1C(O)CCC1CCN(CC2CCCCC2)CC1 (stereo not given)
IC50 (Cholinesterase): 3640 nM
IC50 (Acetylcholinesterase [3]): 1030 nM
Ki [4]: 122 nM

COc1cc(N)c(Cl)cc1C(=O)CCC1CCN(CC2CCCC2)CC1
inhibition [10]: 58%
inhibition [11]: 100%
Activity [12]: 48%
IC50 (Cholinesterase): 6910 nM

COc1cc(N)c(Cl)cc1C(=O)CCC1CCN(CC2CCCCCC2)CC1
inhibition [10]: 46%
inhibition [11]: 99%
Activity [12]: 58%
IC50 (Cholinesterase): 4000 nM
